According to ChEMBL document CHEMBL4014320 (J Med Chem, 2017):

How the values were obtained:
[1] = target: T1, Peroxisome proliferator-activated receptor gamma (Homo sapiens) (UniProt P37231); experiment: Agonist activity at human GAL4 fused PPARgamma-Hinge-LBD expressed in HEK293T cells after 18 hrs by luciferase reporter gene assay relative to rosiglitazone; format: cell-based; conditions: HEK-293T
T1 sequence (whole entry): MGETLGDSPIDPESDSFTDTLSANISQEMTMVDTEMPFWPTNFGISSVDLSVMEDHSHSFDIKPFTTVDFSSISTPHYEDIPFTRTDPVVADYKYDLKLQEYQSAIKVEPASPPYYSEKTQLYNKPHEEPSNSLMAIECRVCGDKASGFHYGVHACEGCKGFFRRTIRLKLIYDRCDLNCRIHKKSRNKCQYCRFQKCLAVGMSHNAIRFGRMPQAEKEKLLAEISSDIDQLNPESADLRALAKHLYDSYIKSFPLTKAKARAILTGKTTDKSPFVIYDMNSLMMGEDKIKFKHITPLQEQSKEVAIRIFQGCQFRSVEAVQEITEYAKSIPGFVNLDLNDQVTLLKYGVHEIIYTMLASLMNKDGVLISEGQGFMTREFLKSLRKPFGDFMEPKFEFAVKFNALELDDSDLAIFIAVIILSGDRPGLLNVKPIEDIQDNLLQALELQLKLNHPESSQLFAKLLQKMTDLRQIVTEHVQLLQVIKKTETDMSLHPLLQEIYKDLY
Procedure, shortened: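 HEK293T cells carried transfected human GAL4-PPARγ-hinge-LBD and a 5× UAS-luciferase reporter. Maximal transcriptional output was normalized to rosiglitazone, taken as 100% transactivation. Points were run in triplicate, with two biological replicates.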

[2] = target: T2, Peroxisome proliferator-activated receptor gamma (Homo sapiens, UniProt P37231); experiment: Agonist activity at human GAL4 fused PPARgamma-Hinge-LBD expressed in HEK293T cells after 18 hrs by luciferase reporter gene assay; format: cell-based, HEK-293T
T2 sequence (P37231 whole entry): T1 sequence (whole entry)
Procedure, shortened: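 HEK293T cells were co-transfected with human GAL4-PPARγ-hinge-LBD and a 5× multimerized UAS-luciferase reporter (4.5 μg each) and grown serum-free for 18 h at 37 °C under 5% CO2. After 18 h, luminescence was read. EC50 came from plotting fold change over DMSO; points were run in triplicate, with two biological replicates.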

Rattus norvegicus = experiment: Antidiabetic activity in Zucker fa/fa rat assessed as decrease in blood glucose levels at 0.3 mg/kg administered via oral gavage for 14 days by oral glucose tolerance test; format: functional; parameters: scale not given: the % may be the effect or the level left

SMILES | Activity [1] [%] | EC50 [2] [nM] | Activity (Rattus norvegicus) [%]
COc1cccc(C(=O)Nc2cc(Cl)c(Oc3cnc4ccccc4c3)c(Cl)c2)c1 | 2 | – | –
O=S(=O)(Nc1cc(Cl)c(Oc2cnc3ccccc3c2)c(Cl)c1)c1ccc(Br)cc1OC(F)(F)F | 21 | 4 | –
O=S(=O)(Nc1cc(Cl)c(Oc2cnc3ccccc3c2)c(Cl)c1)c1cccs1 | 14 | – | –
Cc1cc(S(=O)(=O)Nc2cc(Cl)c(Oc3cnc4ccccc4c3)c(Cl)c2)ccc1Br | 29 | 600 | –
O=S(=O)(Nc1cc(Cl)c(Oc2cnc3ccccc3c2)c(Cl)c1)c1ccc(Br)c(F)c1 | 9 | 169 | –
O=S(=O)(Nc1cc(Cl)c(Oc2cnc3ccccc3c2)c(Cl)c1)c1ccc(Br)cc1Cl | 27 | 134 | –
O=S(=O)(Nc1cc(Cl)c(Oc2cnc3ccccc3c2)c(Cl)c1)c1ccc2ccccc2c1 | 23 | 4290 | –
O=S(=O)(Nc1cc(Cl)c(Oc2cnc3ccccc3c2)c(Cl)c1)c1ccc(Br)cc1F | 13 | 2 | –
Cc1cc(C)c(S(=O)(=O)Nc2cc(Cl)c(Oc3cnc4ccccc4c3)c(Cl)c2)c(C)c1 | 14 | 3310 | –
O=S(=O)(Nc1cc(Cl)c(Oc2cnc3ccccc3c2)c(Cl)c1)c1cc(F)c(Br)cc1F | 10 | 131 | –
O=S(=O)(Nc1cc(Cl)c(Oc2cnc3ccccc3c2)c(Cl)c1)c1ccc(Br)cc1C(F)(F)F | 34 | 94 | –
O=S(=O)(Nc1cc(Cl)c(Oc2cnc3ccccc3c2)c(Cl)c1)c1ccc(Br)cc1 | 11 | 151 | –
O=S(=O)(Nc1cc(Cl)c(Oc2cnc3ccccc3c2)c(Cl)c1)c1ccc(Br)c(C(F)(F)F)c1 | 18 | 957 | –
O=S(=O)(Nc1cc(Cl)c(Oc2cnc3ccccc3c2)c(Cl)c1)c1ccccc1Cl | 19 | 5810 | –
O=S(=O)(Nc1cc(Cl)c(Oc2cnc3ccccc3c2)c(Cl)c1)c1ccc(Cl)cc1Cl [INT131] | – | – | 30
